Source: ChEMBL document CHEMBL1133665, “Secondary amides of (R)-3,3,3-trifluoro-2-hydroxy-2-methylpropionic acid as inhibitors of pyruvate dehydrogenase kinase” (J Med Chem, 2000)
The source made the active and inactive calls. The rule behind the calls is not given here.

Tests used:
Rattus norvegicus [1] = assay: In vivo %control of lactate in normal Sprague-Dawley rats after 2 hr at a dose of 1 umol/Kg; format: functional
How it was run: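 Male Sprague-Dawley rats, about 200 g, randomly assigned to groups (n = 6/group), fasted 24 h, then given compound orally in 0.5% carboxymethylcellulose with 0.2% Tween-80 (1 mL/100 g body weight) or vehicle alone. Blood drawn 2 h post-dose into heparin/fluoride tubes. Lactate measured on a dual-channel biochemistry analyzer and expressed as percent of vehicle control. Unpaired two-tailed t-test.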

[2] = target: Pyruvate dehydrogenase kinase (Rattus norvegicus, UniProt Q63065+A6IPZ9+Q64536+O54937); assay: Inhibitory activity tested against Pyruvate Dehydrogenase Kinase (PDHK) receptor from rats.; format: protein assay
How it was run: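 Commercial PDH complex used as the kinase-containing preparation. PDHK inhibition read spectrophotometrically as NADH production at 340 nm, measured with and without ATP. IC50 ± standard error, from purified substances.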

Rattus norvegicus [3] = assay: In vivo %control of lactate in normal Sprague-Dawley rats after 2 hr at a dose of 3 umol/Kg; format: functional
How it was run: (§1)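 Male Sprague-Dawley rats, about 200 g, randomly assigned to groups (n = 6/group) and fasted 24 h. Single oral dose of compound in 0.5% carboxymethylcellulose/0.2% Tween-80 (1 mL/100 g), or vehicle alone. Blood taken 2 h post-dose into heparin/fluoride tubes; lactate measured on a biochemistry analyzer. Expressed as percent of vehicle control; groups compared by two-tailed unpaired t-test.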

Rattus norvegicus [4] = assay: In vivo %control of lactate in normal Sprague-Dawley rats after 2 hr at a dose of 10 umol/Kg; format: functional; how it was run: as §1
Homo sapiens = organism: Homo sapiens; assay: Effective concentration required to increase the oxidation of lactate in cellular assay using Human Skin Fibroblasts; format: functional
How it was run: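 Human fibroblasts harvested with trypsin 2-4 days post-confluence and assayed in suspension ((3.5-5) × 10^5 cells per tube) with test compound or solvent control. Equilibrated at 37 °C, then started with DMEM-S containing 25 µM lactate and 0.2 µCi/mL d,l-[1-14C]lactate. Gassed with 95% O2/5% CO2 and shaken 25 min at 37 °C. Stopped with TCA; released 14CO2 trapped and counted by scintillation. EC50 ± standard error.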

Rattus norvegicus [5] = assay: In vivo %control of lactate in normal Sprague-Dawley rats after 2 hr at a dose of 30 umol/Kg; not active; format: functional, organism-based; how it was run: as §1
Rattus norvegicus [6] = assay: In vivo %control of lactate in normal Sprague-Dawley rats after 2 hr at a dose of 30 umol/Kg; format: functional; how it was run: as §1
Rattus norvegicus [7] = assay: In vivo %control of lactate in normal Sprague-Dawley rats after 2 hr at a dose of 100 umol/Kg; format: functional; how it was run: as §1
Rattus norvegicus [8] = assay: In vivo %control of lactate in normal Sprague-Dawley rats after 2 hr at a dose of 100 umol/Kg; Not active; format: functional, organism-based; how it was run: as §1

Row | SMILES | Control (Rattus norvegicus [1]) [%] | IC50 [2] [µM] | Control (Rattus norvegicus [3]) [%] | Control (Rattus norvegicus [4]) [%] | EC50 (Homo sapiens) [µM] | NA (Rattus norvegicus [5]) | Control (Rattus norvegicus [6]) [%] | Control (Rattus norvegicus [7]) [%] | NA (Rattus norvegicus [8])
1 | O=C([O-])C(Cl)Cl.[Na+] [SODIUM DICHLOROACETATE] | 70 | > 1000 | – | – | – | – | – | – | –
2 | C[C@@H]1CN(C(=O)[C@@](C)(O)C(F)(F)F)[C@@H](C)CN1C(=O)c1ccc(C#N)cc1 | 87 | 0.016 | 90 | 74 | 0.057 | – | – | – | –
3 | C[C@@H]1CN(C(=O)[C@@](C)(O)C(F)(F)F)[C@@H](C)CN1Cc1ccccc1 | – | 0.082 | – | – | – | inactive | – | – | –
4 | C[C@@H]1CN(C(=O)[C@@](C)(O)C(F)(F)F)CCN1C(=O)c1ccc(C#N)cc1 | – | 0.079 | – | 90 | 0.25 | – | 60 | 67 | –
5 | C[C@@H]1CN(C(=O)[C@@](C)(O)C(F)(F)F)CCN1C(=O)c1cccc2ccccc12 | – | 0.07 | – | – | – | – | – | – | inactive
